Measured values reported in ChEMBL document CHEMBL3621107, “Ring fusion strategy for synthesis and lead optimization of sulfur-substituted anthra[1,2-c][1,2,5]thiadiazole-6,11-dione derivatives as promising scaffold of antitumor agents” (Eur J Med Chem, 2015).

Assays:
Malme-3M = experiment: Cytotoxicity against human MALME-3M cells assessed as cell growth at 10 uM after 48 hrs by SRB assay relative to control; assay type: functional; settings: read-out: Activity
Summary of the method: (§1)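 First-stage NCI-60 screen by the NCI Developmental Therapeutics Program. Each compound was tested once at a single concentration of 10 μM against the 60-cell-line panel. Growth percentage was reported for each cell line.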

SK-MEL-28 = experiment: Cytotoxicity against human SK-MEL-28 cells assessed as cell growth at 10 uM after 48 hrs by SRB assay relative to control; assay type: functional; settings: SK-MEL-28, 48 h, read-out: Activity
Summary of the method: (§2)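 First-stage NCI DTP one-dose screen against the 60 human tumour cell line panel. Compounds were tested at a single 10 μM level, and results are given as growth percentage.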

UACC-62 = experiment: Cytotoxicity against human UACC62 cells assessed as cell growth at 10 uM after 48 hrs by SRB assay relative to control; assay type: functional; settings: UACC-62, 48 h, read-out: Activity
Summary of the method: (§3)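 NCI-60 one-dose screen run by NCI DTP: each cell line exposed to a single 10 µM dose, and percentage growth recorded against untreated growth.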

IGROV-1 = experiment: Cytotoxicity against human IGROV1 cells assessed as cell growth at 10 uM after 48 hrs by SRB assay relative to control; assay type: functional; settings: IGROV-1, 48 h, read-out: Activity; summary of the method: as §1
OVCAR-4 = experiment: Cytotoxicity against human OVCAR4 cells assessed as cell growth at 10 uM after 48 hrs by SRB assay relative to control; assay type: functional; settings: OVCAR-4, 48 h, read-out: Activity; summary of the method: as §2
OVCAR-5 = experiment: Cytotoxicity against human OVCAR5 cells assessed as cell growth at 10 uM after 48 hrs by SRB assay relative to control; assay type: functional; settings: OVCAR-5, 48 h, read-out: Activity; summary of the method: as §2
NCI/ADR-RES = experiment: Cytotoxicity against human NCI/ADR-RES cells assessed as cell growth at 10 uM after 48 hrs by SRB assay relative to control; assay type: functional; settings: read-out: Activity; summary of the method: as §2
786-0 = experiment: Cytotoxicity against human 786-0 cells assessed as cell growth at 10 uM after 48 hrs by SRB assay relative to control; assay type: functional; settings: 786-0, 48 h, read-out: Activity; summary of the method: as §1
SN12C = experiment: Cytotoxicity against human SN12C cells assessed as cell growth at 10 uM after 48 hrs by SRB assay relative to control; assay type: functional; settings: read-out: Activity; summary of the method: as §2
PC-3 [1] = experiment: Cytotoxicity against human PC3 cells assessed as cell growth at 10 uM after 48 hrs by SRB assay relative to control; assay type: functional; settings: PC-3, 48 h, read-out: Activity; summary of the method: as §2
MCF7 = experiment: Cytotoxicity against human MCF7 cells assessed as cell growth at 10 uM after 48 hrs by SRB assay relative to control; assay type: functional; settings: MCF7, 48 h, read-out: Activity; summary of the method: as §1
BT-549 = experiment: Cytotoxicity against human BT549 cells assessed as cell growth at 10 uM after 48 hrs by SRB assay relative to control; assay type: functional; settings: BT-549, 48 h, read-out: Activity; summary of the method: as §1
MDA-MB-468 = experiment: Cytotoxicity against human MDA-MB-468 cells assessed as cell growth at 10 uM after 48 hrs by SRB assay relative to control; assay type: functional; settings: MDA-MB-468, 48 h, read-out: Activity; summary of the method: as §2
PC-3 [2] = experiment: Cytotoxicity against human PC3 cells after 48 hrs by SRB assay; assay type: functional, cell-based; settings: PC-3, 48 h
Summary of the method: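 Second-stage NCI-60 panel run by the NCI Developmental Therapeutics Program, covering nine tumour subpanels. Five concentrations were tested: 0.01, 0.1, 1, 10 and 100 μM. Percentage growth at each level was plotted against log10 drug concentration. GI50, TGI and LC50 were read from these dose-response curves. Subpanel MID values were divided into the full-panel MID to give selectivity ratios.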

DU-145 = experiment: Cytotoxicity against human DU145 cells after 72 hrs by MTT assay; assay type: functional, cell-based; settings: DU-145, 72 h
Summary of the method: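 DU-145 cells grown in RPMI-1640 with 5% heat-inactivated fetal calf serum at 37 °C, 5% CO2. About 2×10^3 cells per well were seeded and incubated for 24 h. Compounds were dissolved in DMSO freshly and diluted into medium (vehicle 0.1% DMSO), then cells were exposed for 72 h. MTT was added for 3 h at 37 °C and absorbance read at 570 nm.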

HL-60(TB) = experiment: Cytotoxicity against human HL-60(TB) cells assessed as cell growth at 10 uM after 48 hrs by SRB assay relative to control; assay type: functional; settings: HL-60, 48 h, read-out: Activity
Summary of the method: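 NCI Developmental Therapeutics Program 60-cell-line screen, first stage: a single dose of 10 μM against the panel, reported as percentage growth.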

MOLT-4 = experiment: Cytotoxicity against human MOLT4 cells assessed as cell growth at 10 uM after 48 hrs by SRB assay relative to control; assay type: functional; settings: MOLT-4, 48 h, read-out: Activity; summary of the method: as §2
RPMI-8226 = experiment: Cytotoxicity against human RPMI8226 cells assessed as cell growth at 10 uM after 48 hrs by SRB assay relative to control; assay type: functional; settings: RPMI-8226, 48 h, read-out: Activity; summary of the method: as §2
SR = experiment: Cytotoxicity against human SR cells assessed as cell growth at 10 uM after 48 hrs by SRB assay relative to control; assay type: functional; settings: read-out: Activity; summary of the method: as §3
HOP-62 = experiment: Cytotoxicity against human HOP62 cells assessed as cell growth at 10 uM after 48 hrs by SRB assay relative to control; assay type: functional; settings: HOP-62, 48 h, read-out: Activity; summary of the method: as §1
NCI-H322M = experiment: Cytotoxicity against human NCI-H322M cells assessed as cell growth at 10 uM after 48 hrs by SRB assay relative to control; assay type: functional; settings: read-out: Activity; summary of the method: as §2
HCC 2998 = experiment: Cytotoxicity against human HCC2998 cells assessed as cell growth at 10 uM after 48 hrs by SRB assay relative to control; assay type: functional; settings: HCC 2998, 48 h, read-out: Activity; summary of the method: as §1
HT-29 = experiment: Cytotoxicity against human HT-29 cells assessed as cell growth at 10 uM after 48 hrs by SRB assay relative to control; assay type: functional; settings: HT-29, 48 h, read-out: Activity; summary of the method: as §1
KM12 = experiment: Cytotoxicity against human KM12 cells assessed as cell growth at 10 uM after 48 hrs by SRB assay relative to control; assay type: functional; settings: KM12, 48 h, read-out: Activity; summary of the method: as §1
SNB-19 = experiment: Cytotoxicity against human SNB19 cells assessed as cell growth at 10 uM after 48 hrs by SRB assay relative to control; assay type: functional; settings: SNB-19, 48 h, read-out: Activity; summary of the method: as §3
U-251 = experiment: Cytotoxicity against human U251 cells assessed as cell growth at 10 uM after 48 hrs by SRB assay relative to control; assay type: functional; settings: U-251, 48 h, read-out: Activity; summary of the method: as §3
CAKI-1 = experiment: Cytotoxicity against human Caki1 cells assessed as cell growth at 10 uM after 48 hrs by SRB assay relative to control; assay type: functional; settings: CAKI-1, 48 h, read-out: Activity; summary of the method: as §1
[3] = Cytotoxicity against human EKVX cells assessed as cell growth at 10 uM after 48 hrs by SRB assay relative to control; assay type: functional; settings: read-out: Activity; summary of the method: as §1
CCRF-CEM = experiment: Cytotoxicity against human CCRF-CEM cells assessed as cell growth at 10 uM after 48 hrs by SRB assay relative to control; assay type: functional; settings: read-out: Activity; summary of the method: as §1

SMILES | growth at 10 µM (Malme-3M) [%] | growth at 10 µM (SK-MEL-28) [%] | growth at 10 µM (UACC-62) [%] | growth at 10 µM (IGROV-1) [%] | growth at 10 µM (786-0) [%] | growth at 10 µM (SN12C) [%] | growth at 10 µM (PC-3 [1]) [%] | growth at 10 µM (MCF7) [%] | growth at 10 µM (BT-549) [%] | growth at 10 µM (MDA-MB-468) [%] | IC50 (PC-3 [2]) [µM] | IC50 (DU-145) [µM] | growth at 10 µM (HL-60(TB)) [%] | growth at 10 µM (MOLT-4) [%] | growth at 10 µM (RPMI-8226) [%] | growth at 10 µM (SR) [%] | growth at 10 µM (HOP-62) [%] | growth at 10 µM (HCC 2998) [%] | growth at 10 µM (KM12) [%] | growth at 10 µM (SNB-19) [%] | also measured
O=C1c2ccccc2C(=O)c2c1cc(SCc1ccc(Cl)cc1)c1nsnc21 | 86.4 | 95.3 | 102 | 84.2 | 118 | 93.6 | 82.9 | 83 | 115 | 83.4 | > 15 | 7.51 | 57.4 | 22.7 | 86.8 | 63.7 | 89.2 | 103 | 105 | 104 | growth at 10 µM (OVCAR-4): 84.2%; growth at 10 µM (OVCAR-5): 104%; growth at 10 µM (NCI/ADR-RES): 95.7%; growth at 10 µM (NCI-H322M): 94.1%; growth at 10 µM (HT-29): 96.4%; growth at 10 µM (U-251): 94.4%
O=C1c2ccccc2C(=O)c2c1cc(Sc1cc(Cl)ccc1Cl)c1nsnc21 | 94.3 | 123 | 94.1 | 78.1 | 67.5 | 96.7 | 80.6 | 85.2 | 79.7 | 90.7 | > 15 | > 15 | 72.7 | 1.27 | 77.2 | 41.1 | 63.2 | 109 | 101 | 84.4 | growth at 10 µM (OVCAR-5): 109%; growth at 10 µM (NCI/ADR-RES): 83.1%; growth at 10 µM (CAKI-1): 108%; growth at 10 µM [3]: 109%; growth at 10 µM (HT-29): 106%; growth at 10 µM (U-251): 63.6%
O=C1c2ccccc2C(=O)c2c1cc(Sc1ccccc1)c1nsnc21 | 106 | 127 | 86.3 | 84.4 | 110 | 96.6 | 87.3 | 94.9 | 105 | 87.3 | > 15 | > 15 | 83.9 | 31.1 | 78.2 | 86.4 | 110 | 111 | 99.5 | 109 | growth at 10 µM (OVCAR-4): 57.8%; growth at 10 µM (CAKI-1): 89%; growth at 10 µM (CCRF-CEM): 15.7%; growth at 10 µM [3]: 97.8%; growth at 10 µM (NCI-H322M): 101%; growth at 10 µM (U-251): 88.8%
O=C1c2ccccc2C(=O)c2c1cc(Sc1ccccc1Br)c1nsnc21 | 35.3 | 64.7 | 39.6 | 27.9 | -6.19 | 22.6 | 4.23 | -6.39 | 52.2 | -79.9 | 5.76 | 9.58 | -44 | 29.7 | 9.4 | 2.94 | 4.88 | 78.4 | 57.9 | 71.4 | growth at 10 µM (OVCAR-5): 121%; growth at 10 µM (NCI/ADR-RES): -29.9%; growth at 10 µM (CAKI-1): 29.7%; growth at 10 µM [3]: 77.7%; growth at 10 µM (HT-29): 96.5%; growth at 10 µM (U-251): 11.5%
